Test results: ChEMBL document CHEMBL3871293, “Discovery of novel DNA methyltransferase 3A inhibitors via structure-based virtual screening and biological assays” (Bioorg Med Chem Lett, 2017)
Calls of active or inactive are those of the source. The calls are words filed in the database; no cut-off is given here.

Columns and labels:
[1] = target: T1, DNA (cytosine-5)-methyltransferase 3A (Homo sapiens, UniProt Q9Y6K1); experiment: (§1) Inhibition of N-terminal His6-tagged DNMT3A (623 to 908 residues) (unknown origin) expressed in Escherichia coli BL21 (DE3) coexpressing DNMT3L (160 to 386 C-terminal residues) (unknown origin) assessed as reduction in oligonucleosome methylation at 100 uM preincubated for 15 mins followed by addition of [3H]-SAM measured after 4 hrs by liquid scintillation counting method
T1 sequence (Q9Y6K1 whole entry, looked up, the tested form may be a part): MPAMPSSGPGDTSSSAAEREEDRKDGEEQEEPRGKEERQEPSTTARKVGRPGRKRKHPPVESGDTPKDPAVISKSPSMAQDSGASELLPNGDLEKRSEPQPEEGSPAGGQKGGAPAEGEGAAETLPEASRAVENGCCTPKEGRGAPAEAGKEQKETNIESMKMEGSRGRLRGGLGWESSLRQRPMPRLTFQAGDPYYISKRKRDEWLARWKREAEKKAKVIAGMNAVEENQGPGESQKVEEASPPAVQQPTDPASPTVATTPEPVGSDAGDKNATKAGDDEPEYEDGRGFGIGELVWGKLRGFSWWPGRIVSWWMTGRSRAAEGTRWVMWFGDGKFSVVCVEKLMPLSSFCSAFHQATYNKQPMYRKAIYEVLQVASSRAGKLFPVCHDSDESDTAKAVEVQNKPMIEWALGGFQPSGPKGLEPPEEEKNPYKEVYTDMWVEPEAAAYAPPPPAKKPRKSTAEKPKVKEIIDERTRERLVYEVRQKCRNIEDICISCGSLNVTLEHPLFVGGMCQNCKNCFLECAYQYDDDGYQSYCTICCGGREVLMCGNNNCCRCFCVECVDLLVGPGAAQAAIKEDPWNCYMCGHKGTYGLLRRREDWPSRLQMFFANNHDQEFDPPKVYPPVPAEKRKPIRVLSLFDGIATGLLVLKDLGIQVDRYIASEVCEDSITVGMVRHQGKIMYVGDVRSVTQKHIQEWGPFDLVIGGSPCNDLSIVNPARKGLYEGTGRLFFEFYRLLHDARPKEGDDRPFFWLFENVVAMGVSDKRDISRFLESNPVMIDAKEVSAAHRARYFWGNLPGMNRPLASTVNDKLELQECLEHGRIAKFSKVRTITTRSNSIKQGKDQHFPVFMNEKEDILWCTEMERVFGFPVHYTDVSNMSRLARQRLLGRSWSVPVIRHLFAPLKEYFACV
Procedure, shortened: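 DNMT3A/3L complex activity measured by radioactive methylation assay. Single-point screen at 100µM per compound, with sinefungin (a SAM competitor) run as the reference inhibitor.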

[2] = target: T1, DNA (cytosine-5)-methyltransferase 3A; experiment: as §1, with “methylation” for “methylation at 100 uM”
Procedure, shortened: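 IC50 determined from a dose-response in the same radioactive methylation assay on DNMT3A/3L. Sinefungin served as the SAM-competitive reference inhibitor.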

Kasumi 1 = experiment: Growth inhibition of human Kasumi-1 cells at 12.5 to 200 uM measured after 48 hrs by AlamarBlue assay; assay type: functional, cell-based
Procedure, shortened: (§2)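 AML cells were exposed to 12.5, 25, 50, 100 and 200µM for 48 hours before viability read-out: Kasumi-1, MV4-11 and THP-1.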

MV4-11 = experiment: Growth inhibition of human MV4-11 cells at 12.5 to 200 uM measured after 48 hrs by AlamarBlue assay; assay type: functional, cell-based; procedure, shortened: as §2
THP-1 = experiment: Growth inhibition of human THP1 cells at 12.5 to 200 uM measured after 48 hrs by AlamarBlue assay; assay type: functional, cell-based; procedure, shortened: as §2
KG-1 = experiment: Growth inhibition of human KG1 cells at 12.5 to 200 uM measured after 72 hrs by AlamarBlue assay; assay type: functional, cell-based
Procedure, shortened: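 KG-1 AML cells were treated at 12.5, 25, 50, 100 and 200µM, with viability read after 72 hours of exposure.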

HeLa = experiment: Growth inhibition of human HeLa cells at 12.5 to 200 uM measured after 4 days by AlamarBlue assay; assay type: functional, cell-based

Structure (SMILES)	inhibition [1]	further results
Cc1cc(O)ccc1NC(=O)c1ccc2c(c1)C(=O)N(Cc1cccnc1)C2=O	11%	
COc1ccccc1N1C(=O)c2ccc(C(=O)Nc3ccccc3O)cc2C1=O	1%	
Cc1ccc(O)c(NC(=O)c2ccc3c(c2)C(=O)N(Cc2cccnc2)C3=O)c1	6%	
COc1ccc(N2C(=O)c3ccc(C(=O)Nc4ccccc4OC)cc3C2=O)cc1	4%	
O=C(Nc1ccc(Br)cc1C(=O)O)c1ccc2c(c1)C(=O)N(c1cc(Cl)ccc1C(=O)O)C2=O	67%	IC50 [2]: 41 µM; growth inhibition (GI) (Kasumi 1): Active; growth inhibition (GI) (MV4-11): Active; growth inhibition (GI) (THP-1): Active; growth inhibition (GI) (KG-1): Active; growth inhibition (GI) (HeLa): Active
Cc1cc(Br)ccc1NC(=O)c1ccc2c(c1)C(=O)N(CC(C)C)C2=O	8%	
COc1ccccc1NC(=O)c1ccc2c(c1)C(=O)N(Cc1ccco1)C2=O	3%	
O=C(Nc1ccccc1Cl)c1ccc2c(c1)C(=O)N(Cc1ccco1)C2=O	13%	

The next lines start with results.

inhibition [1]	Structure (SMILES)	further results
-8%	COCCN1C(=O)c2ccc(C(=O)Nc3ccc(Br)cc3C(=O)O)cc2C1=O	
11%	CC(C)(C)N1C(=O)c2ccc(C(=O)Nc3ccc(C(=O)O)cc3)cc2C1=O	
92%	O=C(O)c1ccc(NC(=O)c2ccc3c(c2)C(=O)N(Cc2ccco2)C3=O)cc1	IC50 [2]: 64 µM
19%	CCOc1ccc(NC(=O)c2ccc3c(c2)C(=O)N(c2ccccc2)C3=O)cc1	
Active	CC(c1ccccc1)N1C(=O)c2ccc(C(=O)Nc3ccc(Br)cc3C(=O)O)cc2C1=O (configuration not stated)	IC50 [2]: 46.5 µM; growth inhibition (GI) (Kasumi 1): Active; growth inhibition (GI) (MV4-11): Active; growth inhibition (GI) (THP-1): Active; growth inhibition (GI) (KG-1): Active; growth inhibition (GI) (HeLa): Active
56%	CCOc1ccccc1N1C(=O)c2ccc(C(=O)Nc3ccc(Br)cc3C(=O)O)cc2C1=O	
